# Measurements published in PMC3243785 (Chemical research in toxicology, 2011).
# Where two headings read alike, the source gives them in different places.
# Legend:
# [1] = system: hepatic microsomes from PB-, DEX- or VEH-treated rats (P450 enzymes); format: in vitro ADME, rat; settings: for Metabolite identified by GC/MS (major/minor): large scale experiment; for Metabolite formation, Percent of ΣOH-PCB: 37°C; for Percent of PCB 136 metabolized to the metabolite: microsomes from PB-, DEX- or VEH-treated rats; for Percent of PCB 136 metabolized to the metabolite / Percent of PCB 136 converted to the metabolite: 50 μM PCB 136; for Formation of metabolite relative to microsomes from VEH-treated rats: 2 min incubation
# [2] = system: hepatic microsomes from PB-, DEX- or VEH-treated rats (P450 enzymes); assay: Enantioselective gas chromatography; format: in vitro ADME, rat; settings: for Enantiomeric fraction (EF), range over time course: 50 μM PCB 136
# [3] = system: Ryanodine receptors (RyRs); settings: cited from earlier work
# rat recombinant P450 2B1 = settings: cited from earlier work
# P450 2B enzymes = assay: BROD activity of hepatic microsomes from inducer-treated rats; format: biochemical, rat; settings: intraperitoneal inducer treatment of male Sprague-Dawley rats, relative to VEH
# P450 3A = assay: BQ activity of hepatic microsomes from inducer-treated rats; format: biochemical, rat; settings: intraperitoneal inducer treatment of male Sprague-Dawley rats, relative to VEH
# [4] = Aqueous solubility of PCB 136 in incubation buffer by light scattering; format: physicochemical; settings: phosphate buffer (incubation buffer), pH 7.4
# Method in brief: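 Test compound dissolved in DMSO was added to 0.1 M phosphate buffer containing 3 mM MgCl2. Light scattering was read at 37 °C in a Peltier-controlled luminescence spectrophotometer, with excitation and emission both at 400 nm and 5 nm slits. Integration time was 5 s, with 5 min pre-recording followed by 5 min recording.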
# [5] = microsomes from PB-treated rats
# [6] = microsomes from DEX-treated rats, 5 μM PCB 136, 5 min
# [7] = microsomes from PB-treated rats, 5 μM PCB 136, 5 min
# [8] = microsomes from VEH-treated rats, 5 μM PCB 136, 5 min
# [9] = microsomes from PB-treated rats, 50 μM PCB 136, 5 min
# [10] = all incubations with 5 μM PCB 136
# [11] = all three microsomal preparations
# [12] = microsomes from DEX-treated rats
smiles,measurement,setting,value
"Oc1c(O)c(Cl)c(-c2c(Cl)ccc(Cl)c2Cl)c(Cl)c1Cl [4,5-diOH-PCB 136, 2,2',3,3',6,6'-hexachlorobiphenyl-4,5-diol]",Metabolite identified by GC/MS (major/minor),[1]; [5],minor metabolites
same,"Metabolite formation, Percent of ΣOH-PCB",[1]; [6],3%
same,Percent of PCB 136 metabolized to the metabolite,[1],< 0.1%
same,"Metabolite formation, Percent of ΣOH-PCB",[1]; [7],22%
same,"Metabolite formation, Percent of ΣOH-PCB",[1]; [8],2%
same,"Metabolite formation, Percent of ΣOH-PCB","[1]; microsomes from VEH-treated rats, 50 μM PCB 136, 5 min",1%
"Oc1cc(Cl)c(-c2c(Cl)ccc(Cl)c2Cl)c(Cl)c1Cl [4-OH-PCB 136, 2,2',3,3',6,6'-hexachlorobiphenyl-4-ol]",Metabolite identified by GC/MS (major/minor),[1]; [5],minor metabolites
same,"Metabolite formation, Percent of ΣOH-PCB",[1]; [6],3%
same,"Metabolite formation, Percent of ΣOH-PCB","[1]; microsomes from DEX-treated rats, 50 μM PCB 136, 5 min",2%
same,Percent of PCB 136 metabolized to the metabolite,[1],0.1%
same,"Metabolite formation, Percent of ΣOH-PCB",[1]; [9],1%
same,"Metabolite formation, Percent of ΣOH-PCB",[1]; [8],15%
same,Enantiomeric fraction (EF),"[2]; DEX-microsomes, 5 μM PCB 136, 30 min",0.22
same,Enantiomeric fraction (EF),"[2]; DEX-microsomes, 50 μM PCB 136, 1 min",0.39
same,Enantiomeric fraction (EF),"[2]; DEX-microsomes, 50 μM PCB 136, 10 min",0.33
same,Enantiomeric fraction (EF),"[2]; PB-microsomes, 50 μM PCB 136, 1 min",0.43
same,"Enantiomeric fraction (EF), direction of enrichment",[2]; [10],< 0.5
same,"Enantiomeric fraction (EF), direction of enrichment",[2]; [11],< 0.5
same,Concentration needed to double basal RyR activity (EC2x),[3],1.60 µM
same,Formation of metabolite by rat recombinant P450 2B1,rat recombinant P450 2B1,no detectable quantities
"Oc1cc(Cl)c(Cl)c(-c2c(Cl)ccc(Cl)c2Cl)c1Cl [5-OH-PCB 136, 2,2',3,3',6,6'-hexachlorobiphenyl-5-ol]",Metabolite identified by GC/MS (major/minor),[1]; [5],major metabolite
same,"Metabolite formation, Percent of ΣOH-PCB",[1]; [6],94%
same,Percent of PCB 136 converted to the metabolite,[1]; [12],~2%
same,Formation of metabolite relative to microsomes from VEH-treated rats,[1]; [12],8 times
same,"Metabolite formation, Percent of ΣOH-PCB",[1]; [7],78%
same,Percent of PCB 136 converted to the metabolite,[1]; [5],approximately 22%
same,"Metabolite formation, Percent of ΣOH-PCB",[1]; [9],99%
same,Formation of metabolite relative to microsomes from VEH-treated rats,[1]; [5],84 times
same,"Metabolite formation, Percent of ΣOH-PCB",[1]; [8],83%
same,Percent of PCB 136 converted to the metabolite,[1]; microsomes from VEH-treated rats,~0.4%
same,"Enantiomeric fraction (EF), range over time course",[2]; PB-microsomes,0.70-0.72
same,"Enantiomeric fraction (EF), range over time course",[2]; VEH-microsomes,0.62-0.75
same,Enantiomeric fraction (EF),"[2]; VEH-microsomes, 50 μM PCB 136, 1 min",0.62
same,"Enantiomeric fraction (EF), direction of enrichment",[2]; [10],> 0.5
same,"Enantiomeric fraction (EF), direction of enrichment",[2]; [11],> 0.5
Clc1ccc(Cl)c(-c2c(Cl)ccc(Cl)c2Cl)c1Cl [(-)-PCB 136],Activity towards RyRs,[3]; enantiospecific,displays activity
"C[C@@H]1C[C@H]2[C@@H]3CCC4=CC(=O)C=C[C@]4(C)[C@@]3(F)[C@@H](O)C[C@]2(C)[C@@]1(O)C(=O)CO [DEX, dexamethasone]",Increase in BROD activity in hepatic microsomes of treated rats,P450 2B enzymes,7 fold
same,Increase in BQ activity in hepatic microsomes of treated rats,P450 3A,84 fold
"CCC1(c2ccccc2)C(=O)NC(=O)NC1=O [PB, phenobarbital]",Increase in BROD activity in hepatic microsomes of treated rats,P450 2B enzymes,94 fold
"Clc1ccc(Cl)c(-c2c(Cl)ccc(Cl)c2Cl)c1Cl [PCB 136, 2,2',3,3',6,6'-hexachlorobiphenyl]",Enantiomeric fraction (EF),"[2]; PB-microsomes, 5 μM PCB 136, 5 min incubation",0.35
same,Enantiomeric fraction (EF),"[2]; VEH-microsomes, 5 μM PCB 136, 5 min incubation",0.49
same,solubility,[4],~0.25 µM
